The results in this text go back to ChEMBL document CHEMBL3352722, “Calcitonin gene-related peptide receptor antagonists: new therapeutic agents for migraine” (J Med Chem, 2014).

Test [1] deals with Calcitonin gene-related peptide type 1 receptor (Homo sapiens, UniProt O60894+Q16602). Kind of test: Antagonist activity against human CGRP receptor.
For test [2], the species on record is Homo sapiens. Kind of test: Antimigraine activity in migraine patient assessed as pain freedom incidence at 100 mg after 2 hrs (reference value: 15.3%). The format is functional.
For test [3], the species on record is Homo sapiens. Kind of test: Antimigraine activity in migraine patient assessed as pain relief incidence at 100 mg after 2 hrs (reference value: 51.2%). In kind it is functional.
Test [4] is filed under the species Homo sapiens. Kind of test: Antimigraine activity in migraine patient assessed as pain freedom incidence at 75 mg after 2 hrs (reference value: 15.3%). The format is functional.
The species named for test [5] is Homo sapiens. Kind of test: Antimigraine activity in migraine patient assessed as pain freedom incidence at 300 mg after 2 hrs (reference value: 15.3%). In kind it is functional.
The species entered for test [6] is Homo sapiens. Kind of test: Antimigraine activity in migraine patient assessed as pain relief incidence at 75 mg after 2 hrs (reference value: 51.2%). In kind it is functional.
The species named for test [7] is Homo sapiens. Kind of test: Antimigraine activity in migraine patient assessed as pain relief incidence at 300 mg after 2 hrs (reference value: 51.2%). In kind it is functional.
For test [8], the species on record is Homo sapiens. Kind of test: Antimigraine activity in migraine patient assessed as response rate for pain freedom at 150 mg after 2 hrs. In kind it is functional.
The species entered for test [9] is Homo sapiens. Kind of test: Antimigraine activity in migraine patient assessed as pain freedom incidence at 5 mg after 2 hrs (reference value: 9.6%). In kind it is functional.
The species entered for test [10] is Homo sapiens. Kind of test: Antimigraine activity in migraine patient assessed as pain relief incidence at 5 mg after 2 hrs (reference value: 27.7%). The format is functional.
The species named for test [11] is Homo sapiens. Kind of test: Antimigraine activity in migraine patient assessed as induction pain relief at 5 mg after 2 hrs. In kind it is functional.
The species entered for test [12] is Homo sapiens. Kind of test: Antimigraine activity in migraine patient assessed as pain freedom incidence at 10 mg after 2 hrs (reference value: 9.8%). In kind it is functional.
The species named for test [13] is Homo sapiens. Kind of test: Antimigraine activity in migraine patient assessed as pain freedom incidence at 200 mg after 2 hrs (reference value: 9.8%). The format is functional.
The species named for test [14] is Homo sapiens. Kind of test: Antimigraine activity in migraine patient assessed as pain relief incidence at 10 mg after 2 hrs (reference value: 36.1%). The format is functional.
Test [15] is filed under the species Homo sapiens. Kind of test: Antimigraine activity in migraine patient assessed as pain relief incidence at 200 mg after 2 hrs (reference value: 36.1%). In kind it is functional.
Test [16] in a line: Binding affinity to rhesus monkey CGRP receptor. On the set-up: species or system Macaca mulatta.
The species entered for test [17] is Homo sapiens. Kind of test: Selectivity for human CGRP receptor over AM1 receptor (unknown origin).
For test [18], the species on record is Homo sapiens. Kind of test: Selectivity for human CGRP receptor over AM2 receptor (unknown origin). A digest of the protocol:
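Radioligand binding on membranes from HEK293 cells stably expressing human CLR/RAMP1 (CGRP receptor; [125I]hCGRP displaced) or human CLR/RAMP3 (AM2 receptor; [125I]hAM displaced). Ki values come from inhibition of radioligand binding. Selectivity is the ratio of AM2 Ki to CGRP Ki.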

The species entered for test [19] is Homo sapiens. Kind of test: Selectivity for human CGRP receptor over AMY1 receptor (unknown origin).
Test [20] is filed under the species Homo sapiens. Kind of test: Inhibition of capsaicin-induced dermal vasodilation in human by laser Doppler imaging method. The format is functional.
Test [21] addresses Calcitonin gene-related peptide type 1 receptor (Homo sapiens, UniProt Q16602).

Calcitonin gene-related peptide type 1 receptor (Homo sapiens, UniProt O60894+Q16602), sequence (Q16602 whole entry, one chain of several): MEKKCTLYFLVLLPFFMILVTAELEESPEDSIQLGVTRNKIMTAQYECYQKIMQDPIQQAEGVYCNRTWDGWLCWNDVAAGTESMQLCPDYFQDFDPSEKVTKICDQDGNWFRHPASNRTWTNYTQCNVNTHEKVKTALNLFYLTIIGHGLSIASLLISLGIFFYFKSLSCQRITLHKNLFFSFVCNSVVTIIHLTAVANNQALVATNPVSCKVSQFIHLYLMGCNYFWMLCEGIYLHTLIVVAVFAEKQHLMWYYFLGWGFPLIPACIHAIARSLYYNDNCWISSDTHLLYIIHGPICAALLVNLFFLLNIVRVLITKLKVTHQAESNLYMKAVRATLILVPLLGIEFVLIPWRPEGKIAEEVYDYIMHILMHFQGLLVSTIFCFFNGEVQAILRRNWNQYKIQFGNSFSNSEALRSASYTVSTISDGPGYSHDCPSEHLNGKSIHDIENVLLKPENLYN
Calcitonin gene-related peptide type 1 receptor (Homo sapiens, UniProt Q16602), sequence (Q16602 whole entry): as the sequence (Q16602 whole entry, one chain of several) above

In general, IC50 refers to the concentration needed to halve the response being measured. For `NCCCC[C@H](NC(=O)[C@@H](Cc1cc(Br)c(O)c(Br)c1)NC(=O)N1CCC(n2c(=O)oc3ccccc32)CC1)C(=O)N1CCN(c2ccncc2)CC1`, in [1], the IC50 turned out to be 44 nM.

Consider `NCCCC[C@H](NC(=O)[C@@H](Cc1cc(Br)c(O)c(Br)c1)NC(=O)CCCc1ccccc1)C(=O)NCCc1ccccc1`, for which the IC50 in test [1] came to 17000 nM.

Consider `CNS(=O)(=O)Cc1ccc2[nH]cc(CCN(C)C)c2c1`, for which the Activity amounted to 35% in the test filed under Homo sapiens [2] and 72% in the test filed under Homo sapiens [3].

As for `N[C@@H]1c2cccnc2[C@H](OC(=O)N2CCC(n3c(=O)[nH]c4ncccc43)CC2)CC[C@H]1c1cccc(F)c1F` [RIMEGEPANT], the Activity in the test listed under Homo sapiens [4] amounted to 31.4%; in the test listed under Homo sapiens [5], 29.7%; in the test filed under Homo sapiens [6], 72.1%; in the test listed under Homo sapiens [7] it was 75.5%; in the test filed under Homo sapiens [8] it was 32.9%.

In the case of `CN(C)CCc1c[nH]c2ccc(C[C@H]3COC(=O)N3)cc12` [ZOLMITRIPTAN], the Activity in the test listed under Homo sapiens [9] is 31.3%; in the test listed under Homo sapiens [10], 56.4%; in the test filed under Homo sapiens [11], 56.4%.

Broadly, the Ki is a dissociation constant, usually derived from enzyme kinetics or from competition with a known ligand. The term EC90 denotes the concentration at which the effect reaches the 90% level. On to `O=C(CN1C(=O)C2(CCCC2)NC[C@H]1c1cc(F)cc(F)c1)Nc1ccc2c(c1)C[C@@]1(C2)C(=O)Nc2ncccc21` [MK3207], for which the Activity worked out at 25.4% in the test listed under Homo sapiens [12], 36.2% in the test listed under Homo sapiens [13], 57.1% in the test filed under Homo sapiens [14] and 69% in the test listed under Homo sapiens [15]. This compound showed a Ki in [16] of 0.024 nM. The results for the Selectivity ratio in the test listed under Homo sapiens [17], in the test filed under Homo sapiens [18] and in the test listed under Homo sapiens [19] were more than 600000, 6500 and 30, respectively. In the test listed under Homo sapiens [20], this compound had a concentration for an effect of 90% (EC90) of 14 nM. In test [21], the T1/2 was 59 min.
